# Assay results from ChEMBL document CHEMBL4400512, “Searching for new agents active against Candida albicans biofilm: A series of indole derivatives, design, synthesis and biological evaluation” (Eur J Med Chem, 2019).
# Tests used:
# [1] = tested on: Candida albicans; experiment: Antibiofilm activity against Candida albicans ATCC 10231 assessed as inhibition of mature biofilm formation by XTT reduction assay; type: functional
# Procedure, shortened: (§1)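 Biofilm assay after Pierce et al., with compound applied either during biofilm formation or to 24 h pre-formed (mature) biofilm. Read-out is metabolic activity of cells in the biofilm by XTT reduction. BMIC50 is the lowest concentration giving a 50% drop relative to untreated growth control. Tested in triplicate, at least two experiments on separate dates; median reported.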
# [2] = tested on: Candida albicans; experiment: Antibiofilm activity against Candida albicans ATCC 10231 assessed as inhibition of biofilm formation by XTT reduction assay; type: functional; procedure, shortened: as §1
# [3] = tested on: Candida albicans; experiment: Antifungal activity against planktonic form of Candida albicans ATCC 10231 by broth microdilution method; type: organism-based; conditions: in vitro
# Procedure, shortened: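 CLSI M27-A3 broth microdilution. Cells grown on Sabouraud dextrose agar at 35°C for 24 h; final inoculum 1×10^3–5×10^3 cells/mL. Compounds from DMSO stocks, final DMSO below 1%, final range 256–0.25 µg/mL. Controls were DMSO 1% and fluconazole reference. MIC50 is the lowest concentration giving ≥50% growth inhibition. Three independent experiments in duplicate; median reported.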
# [4] = tested on: Candida albicans; experiment: Antibiofilm activity against Candida albicans PMC 1042 assessed as inhibition of mature biofilm formation by XTT reduction assay; type: functional
# Procedure, shortened: (§2)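 Biofilm method of Pierce et al. Biofilms were treated either during formation or once mature (24 h preformed). Metabolic activity of the cells within the biofilm was read by XTT reduction. BMIC50 is the lowest concentration giving a 50% drop in metabolic activity versus the untreated growth control. At least two experiments on separate dates, triplicate, reported as median.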
# [5] = tested on: Candida albicans; experiment: Antibiofilm activity against Candida albicans PMC 1042 assessed as inhibition of biofilm formation by XTT reduction assay; type: functional; procedure, shortened: as §2
# [6] = tested on: Candida albicans; experiment: Antifungal activity against planktonic form of Candida albicans PMC 1042 by broth microdilution method; type: organism-based; conditions: in vitro
# Procedure, shortened: (§3)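 Broth microdilution per CLSI M27-A3 and M27-S4. Strains were grown on Sabouraud dextrose agar at 35°C for 24 h. Final inoculum 1×10^3–5×10^3 cells/mL. Compounds were dissolved in DMSO (final <1%); 1% DMSO served as control. Final range 256–0.25 µg/mL. MIC50 is the lowest concentration giving ≥50% growth inhibition. Three independent experiments in duplicate, median; fluconazole as reference.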
# [7] = tested on: Candida albicans; experiment: Antibiofilm activity against Candida albicans PMC 1082 assessed as inhibition of mature biofilm formation by XTT reduction assay; type: functional; procedure, shortened: as §2
# [8] = tested on: Candida albicans; experiment: Antibiofilm activity against Candida albicans PMC 1082 assessed as inhibition of biofilm formation by XTT reduction assay; type: functional; procedure, shortened: as §2
# [9] = tested on: Candida albicans; experiment: Antifungal activity against planktonic form of Candida albicans PMC 1082 by broth microdilution method; type: organism-based; conditions: in vitro; procedure, shortened: as §3
# [10] = tested on: Candida albicans; experiment: Antibiofilm activity against Candida albicans ATCC 10261 assessed as inhibition of mature biofilm formation by XTT reduction assay; type: functional; procedure, shortened: as §2
# [11] = tested on: Candida albicans; experiment: Antibiofilm activity against Candida albicans ATCC 10261 assessed as inhibition of biofilm formation by XTT reduction assay; type: functional; procedure, shortened: as §2
# [12] = tested on: Candida albicans; experiment: Antifungal activity against planktonic form of Candida albicans ATCC 10261 by broth microdilution method; type: organism-based; conditions: in vitro; procedure, shortened: as §3
# [13] = Toxicity in Galleria mellonella larvae assessed as larval survival at 500 ug/ml after 24 hrs relative to control
# Procedure, shortened: (§4)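 Ten healthy larvae per group, stored at 15°C in the dark. Each got a 20 µL injection into the haemocoel via the last left proleg, with compound freshly made in sterile water containing <1% v/v DMSO. Larvae were incubated at 30°C and survival scored every 24 h; death was no movement on stimulation plus cuticle discolouration. Controls were untreated, pierced-only and vehicle. Mean % survival of two independent experiments.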
# [14] = Toxicity in Galleria mellonella larvae assessed as larval survival at 100 ug/ml after 24 hrs relative to control; procedure, shortened: as §4
# [15] = Toxicity in Galleria mellonella larvae assessed as larval survival at 50 ug/ml after 24 hrs relative to control; procedure, shortened: as §4
# [16] = Toxicity in Galleria mellonella larvae assessed as larval survival at 10 ug/ml after 24 hrs relative to control; procedure, shortened: as §4
# [17] = Toxicity in Galleria mellonella larvae assessed as larval survival at 500 ug/ml after 48 hrs relative to control; procedure, shortened: as §4
# [18] = Toxicity in Galleria mellonella larvae assessed as larval survival at 100 ug/ml after 48 hrs relative to control; procedure, shortened: as §4
# [19] = Toxicity in Galleria mellonella larvae assessed as larval survival at 50 ug/ml after 48 hrs relative to control; procedure, shortened: as §4
# [20] = Toxicity in Galleria mellonella larvae assessed as larval survival at 10 ug/ml after 48 hrs relative to control; procedure, shortened: as §4
# [21] = Toxicity in Galleria mellonella larvae assessed as larval survival at 500 ug/ml after 72 hrs relative to control; procedure, shortened: as §4
# [22] = Toxicity in Galleria mellonella larvae assessed as larval survival at 100 ug/ml after 72 hrs relative to control; procedure, shortened: as §4
# [23] = Toxicity in Galleria mellonella larvae assessed as larval survival at 50 ug/ml after 72 hrs relative to control; procedure, shortened: as §4
# [24] = Toxicity in Galleria mellonella larvae assessed as larval survival at 10 ug/ml after 72 hrs relative to control; procedure, shortened: as §4
# [25] = Toxicity in Galleria mellonella larvae assessed as larval survival at 1000 ug/ml after 24 hrs relative to control; procedure, shortened: as §4
# [26] = Toxicity in Galleria mellonella larvae assessed as larval survival at 1000 ug/ml after 48 hrs relative to control; procedure, shortened: as §4
# [27] = Toxicity in Galleria mellonella larvae assessed as larval survival at 1000 ug/ml after 72 hrs relative to control; procedure, shortened: as §4
# [28] = Toxicity in Galleria mellonella larvae assessed as larval survival at 5 ug/ml after 24 hrs relative to control; procedure, shortened: as §4
# [29] = Toxicity in Galleria mellonella larvae assessed as larval survival at 5 ug/ml after 48 hrs relative to control; procedure, shortened: as §4
# [30] = Toxicity in Galleria mellonella larvae assessed as larval survival at 5 ug/ml after 72 hrs relative to control; procedure, shortened: as §4
Compound,MBIC50 [1] [µg/mL],MBIC50 [2] [µg/mL],MIC50 [3] [µg/mL],MBIC50 [4] [µg/mL],MBIC50 [5] [µg/mL],MIC50 [6] [µg/mL],MBIC50 [7] [µg/mL],MBIC50 [8] [µg/mL],MIC50 [9] [µg/mL],MBIC50 [10] [µg/mL],MBIC50 [11] [µg/mL],MIC50 [12] [µg/mL],survival at 24 h [13] [%],survival at 24 h [14] [%],survival at 24 h [15] [%],survival at 24 h [16] [%],survival at 48 h [17] [%],survival at 48 h [18] [%],survival at 48 h [19] [%],survival at 48 h [20] [%],other results
CC(C)Cc1ccc(C(C)C(=O)NCCc2c[nH]c3ccccc23)cc1 (stereo unspecified),8,16,> 128,2,8,> 256,4,8,> 256,8,8,> 256,100,100,100,100,100,100,100,100,survival at 72 h [21]: 100%; survival at 72 h [22]: 100%; survival at 72 h [23]: 100%; survival at 72 h [24]: 100%; survival at 24 h [25]: 100%; survival at 48 h [26]: 100%; survival at 72 h [27]: 100%
O=[N+]([O-])c1ccc(N2CCN(Cc3c[nH]c4ccccc34)CC2)cc1,4,>128,> 128,2,32,> 256,2,32,> 256,8,32,> 256,100,100,100,100,100,100,100,100,survival at 24 h [28]: 100%; survival at 48 h [29]: 100%; survival at 72 h [21]: 100%; survival at 72 h [22]: 100%; survival at 72 h [23]: 100%; survival at 72 h [24]: 100%; survival at 72 h [30]: 100%
c1ccc2c(CCNCc3ccc(CNCCc4c[nH]c5ccccc45)cc3)c[nH]c2c1,8,16,> 128,2,8,> 256,4,8,> 256,4,4,256,100,100,100,100,100,100,90,100,survival at 24 h [28]: 100%; survival at 48 h [29]: 100%; survival at 72 h [21]: 100%; survival at 72 h [22]: 100%; survival at 72 h [23]: 90%; survival at 72 h [24]: 100%; survival at 72 h [30]: 100%
